In brackets after ≈: the same amount, converted by molar mass. Activity calls are given as the source filed them. The calls are words filed in the database; no cut-off is given here.
What was measured:
Staphylococcus aureus [1] = experiment: Antibacterial activity against methicillin-resistant Staphylococcus aureus ATCC 33591 after 18 to 24 hrs by macrodilution technique; format: functional
Outline: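 Broth macrodilution per CLSI, run in triplicate on separate occasions. Twofold serial drug dilutions in broth, inoculum approx. 5 × 10⁵ CFU/ml, 37°C for 18 to 24 h. MIC taken as the lowest concentration with no visible growth.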

Staphylococcus aureus [2] = experiment: Antibacterial activity against methicillin-resistant Staphylococcus aureus ATCC 33591 assessed as bacterial killing at 0.5 to 50 times MIC after 24 hrs in presence of 50% human serum; format: functional, organism-based
Outline: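 Static time-kill in M-H broth, in M-H broth with 40 g/liter fatty-acid-free purified human albumin, or in M-H broth with inactivated 50% human serum. Inoculum approx. 5 × 10⁵ CFU/ml, drug at 0.5, 1, 2.5, 5, 10, 25 and 50× MIC, 37°C. Samples at 0, 3, 6, 12 and 24 h plated on blood agar, counted after 24 h. Detection limit 5 × 10¹ CFU/ml. Run in duplicate.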

Staphylococcus aureus [3] = experiment: Antibacterial activity against methicillin-susceptible Staphylococcus aureus ATCC 13709 assessed as bacterial killing at 10 times MIC after 6 hrs in MH-broth; format: functional, organism-based
Staphylococcus aureus [4] = experiment: Antibacterial activity against methicillin-susceptible Staphylococcus aureus ATCC 13709 assessed as bacterial killing at 10 times MIC after 6 hrs in PBS-nutrient depleted medium; format: functional, organism-based
Staphylococcus aureus [5] = experiment: Antibacterial activity against methicillin-resistant Staphylococcus aureus ATCC 33591 assessed as bacterial killing at 10 times MIC after 24 hrs in PBS-nutrient depleted medium; format: functional, organism-based
Outline: (§1)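 Strain diluted in M-H broth to approx. 10⁵ CFU/ml and grown 6 h into log phase, then split. Broth tubes got drug at 10× MIC directly. PBS tubes were transferred to PBS and held 3 h more, then dosed at 10× MIC. Growth controls were run in each medium. Viable counts at 0, 3, 6, 9, 12 and 24 h. Run in duplicate.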

Staphylococcus aureus [6] = experiment: Antibacterial activity against methicillin-resistant Staphylococcus aureus ATCC 33591 assessed as bacterial killing at 10 times MIC after 24 hrs in MH-broth; format: functional, organism-based; outline: as §1
Staphylococcus aureus [7] = experiment: Antibacterial activity against methicillin-susceptible Staphylococcus aureus ATCC 13709 assessed as bacterial regrowth at 5 mg/liter Cmax; format: functional, organism-based
[8] = Ratio of AUC in in vitro kinetic model containing Mueller-Hinton broth and methicillin-susceptible Staphylococcus aureus ATCC 13709 to MIC for methicillin-susceptible Staphylococcus aureus ATCC 13709 in bacterial regrowth stage; format: functional
Staphylococcus aureus [9] = experiment: Antibacterial activity against methicillin-susceptible Staphylococcus aureus ATCC 13709 assessed as change in bacterial burden at 1 mg/liter after 6 hrs; format: functional
Staphylococcus aureus [10] = experiment: Antibacterial activity against methicillin-susceptible Staphylococcus aureus ATCC 13709 assessed as change in bacterial burden at 1 mg/liter after 12 hrs; format: functional
Outline: (§2)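 In vitro kinetic model: spinner flask with 0.45-μm filter and prefilter, stirred, M-H broth at 37°C, starting inoculum approx. 5 × 10⁵ CFU/ml. Single initial drug dose of 1.0 to 40 mg/liter, with flow set to give a half-life of approx. 8 h. Viable counts at 0, 2, 4, 6, 8, 12 and 24 h. Duplicate runs per strain and concentration.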

Staphylococcus aureus [11] = experiment: Antibacterial activity against methicillin-susceptible Staphylococcus aureus ATCC 13709 assessed as change in bacterial burden at 1 mg/liter after 24 hrs; format: functional
Staphylococcus aureus [12] = experiment: Antibacterial activity against methicillin-resistant Staphylococcus aureus ATCC 33591 assessed as change in bacterial burden at 20 mg/liter after 2 hrs; format: functional; outline: as §2
Staphylococcus aureus [13] = experiment: Antibacterial activity against methicillin-resistant Staphylococcus aureus ATCC 33591 assessed as change in bacterial burden at 10 mg/liter after 12 hrs; format: functional; outline: as §2
Staphylococcus aureus [14] = experiment: Antibacterial activity against methicillin-resistant Staphylococcus aureus ATCC 33591 assessed as change in bacterial burden at 10 mg/liter after 8 hrs; format: functional; outline: as §2
Staphylococcus aureus [15] = experiment: Antibacterial activity against methicillin-resistant Staphylococcus aureus ATCC 33591 assessed as change in bacterial burden at 5 mg/liter after 8 hrs; format: functional; outline: as §2
Staphylococcus aureus [16] = experiment: Antibacterial activity against methicillin-resistant Staphylococcus aureus ATCC 33591 assessed as change in bacterial burden at 2.5 mg/liter after 24 hrs; format: functional; outline: as §2
Staphylococcus aureus [17] = experiment: Antibacterial activity against methicillin-resistant Staphylococcus aureus ATCC 33591 assessed as change in bacterial burden at 2.5 mg/liter after 12 hrs; format: functional; outline: as §2
Staphylococcus aureus [18] = experiment: Antibacterial activity against methicillin-susceptible Staphylococcus aureus ATCC 13709 assessed as change in bacterial burden at 5 mg/liter after 4 hrs; format: functional
Staphylococcus aureus [19] = experiment: Antibacterial activity against methicillin-susceptible Staphylococcus aureus ATCC 13709 assessed as change in bacterial burden at 2.5 mg/liter after 24 hrs; format: functional; outline: as §2
Staphylococcus aureus [20] = experiment: Antibacterial activity against methicillin-susceptible Staphylococcus aureus ATCC 13709 assessed as change in bacterial burden at 2.5 mg/liter after 6 hrs; format: functional
Staphylococcus aureus [21] = experiment: Antibacterial activity against methicillin-susceptible Staphylococcus aureus ATCC 13709 assessed as change in bacterial burden at 2.5 mg/liter after 4 hrs; format: functional
Staphylococcus aureus [22] = experiment: Antibacterial activity against methicillin-resistant Staphylococcus aureus ATCC 33591 assessed as change in bacterial burden at 20 mg/liter after 8 hrs; format: functional; outline: as §2
Staphylococcus aureus [23] = experiment: Antibacterial activity against methicillin-resistant Staphylococcus aureus ATCC 33591 assessed as change in bacterial burden at 1 mg/liter after 2 hrs; format: functional; outline: as §2
Staphylococcus aureus [24] = experiment: Antibacterial activity against methicillin-susceptible Staphylococcus aureus ATCC 13709 assessed as change in bacterial burden at 40 mg/liter after 24 hrs; format: functional
Staphylococcus aureus [25] = experiment: Antibacterial activity against methicillin-susceptible Staphylococcus aureus ATCC 13709 assessed as change in bacterial burden at 40 mg/liter after 8 hrs; format: functional
Staphylococcus aureus [26] = experiment: Antibacterial activity against methicillin-susceptible Staphylococcus aureus ATCC 13709 assessed as change in bacterial burden at 40 mg/liter after 6 hrs; format: functional
Staphylococcus aureus [27] = experiment: Antibacterial activity against methicillin-susceptible Staphylococcus aureus ATCC 13709 assessed as change in bacterial burden at 40 mg/liter after 4 hrs; format: functional
Staphylococcus aureus [28] = experiment: Antibacterial activity against methicillin-susceptible Staphylococcus aureus ATCC 13709 assessed as change in bacterial burden at 40 mg/liter after 2 hrs; format: functional; outline: as §2
Staphylococcus aureus [29] = experiment: Antibacterial activity against methicillin-susceptible Staphylococcus aureus ATCC 13709 assessed as change in bacterial burden at 20 mg/liter after 24 hrs; format: functional
Staphylococcus aureus [30] = experiment: Antibacterial activity against methicillin-susceptible Staphylococcus aureus ATCC 13709 assessed as change in bacterial burden at 20 mg/liter after 6 hrs; format: functional; outline: as §2
Staphylococcus aureus [31] = experiment: Antibacterial activity against methicillin-susceptible Staphylococcus aureus ATCC 13709 assessed as change in bacterial burden at 20 mg/liter after 4 hrs; format: functional
Staphylococcus aureus [32] = experiment: Antibacterial activity against methicillin-susceptible Staphylococcus aureus ATCC 13709 assessed as change in bacterial burden at 20 mg/liter after 2 hrs; format: functional
Staphylococcus aureus [33] = experiment: Antibacterial activity against methicillin-susceptible Staphylococcus aureus ATCC 13709 assessed as change in bacterial burden at 10 mg/liter after 4 hrs; format: functional
Staphylococcus aureus [34] = experiment: Antibacterial activity against methicillin-susceptible Staphylococcus aureus ATCC 13709 assessed as change in bacterial burden at 5 mg/liter after 12 hrs; format: functional

With CCCCCCCCCCNCCN[C@@]1(C)C[C@H](O[C@H]2[C@H](Oc3c4cc5cc3Oc3ccc(cc3Cl)[C@@H](O)[C@@H](NC(=O)[C@@H](CC(C)C)NC)C(=O)N[C@@H](CC(N)=O)C(=O)N[C@H]5C(=O)N[C@H]3C(=O)N[C@H](C(=O)N[C@H](C(=O)O)c5cc(O)c(CNCP(=O)(O)O)c(O)c5-c5cc3ccc5O)[C@H](O)c3ccc(c(Cl)c3)O4)O[C@H](CO)[C@@H](O)[C@@H]2O)O[C@@H](C)[C@H]1O [TELAVANCIN] the MIC (Staphylococcus aureus [1]) was 1 µg/mL (≈ 0.57 µM), the Activity (Staphylococcus aureus [2]) was “Active” and the Activity (Staphylococcus aureus [3]) was “Active”. The Activity (Staphylococcus aureus [4]) was “Active”, the Activity (Staphylococcus aureus [5]) was “Active” and the Activity (Staphylococcus aureus [6]) was “Active”. For the same compound, the Activity (Staphylococcus aureus [7]) was “Active”, the Activity [8] was “inactive” and the deltalog10CFU/ml (Staphylococcus aureus [9]) was -2. The deltalog10CFU/ml (Staphylococcus aureus [10]) was -2.6, the deltalog10CFU/ml (Staphylococcus aureus [11]) was -0.5 and the deltalog10CFU/ml (Staphylococcus aureus [12]) was -1. For the same compound, the deltalog10CFU/ml (Staphylococcus aureus [13]) was -5.1, the deltalog10CFU/ml (Staphylococcus aureus [14]) was -3.8 and the deltalog10CFU/ml (Staphylococcus aureus [15]) was -3.6. For the same compound, the deltalog10CFU/ml (Staphylococcus aureus [16]) was -3.6, the deltalog10CFU/ml (Staphylococcus aureus [17]) was -4.2 and the deltalog10CFU/ml (Staphylococcus aureus [18]) was -2.3. The deltalog10CFU/ml (Staphylococcus aureus [19]) was -2.9, the deltalog10CFU/ml (Staphylococcus aureus [20]) was -2.6 and the deltalog10CFU/ml (Staphylococcus aureus [21]) was -1.6. The deltalog10CFU/ml (Staphylococcus aureus [22]) was -3.5, the deltalog10CFU/ml (Staphylococcus aureus [23]) was -1 and the deltalog10CFU/ml (Staphylococcus aureus [24]) was -4.7. It also gave a deltalog10CFU/ml (Staphylococcus aureus [25]) of -4.7, a deltalog10CFU/ml (Staphylococcus aureus [26]) of -4.7 and a deltalog10CFU/ml (Staphylococcus aureus [27]) of -2.8. For the same compound, the deltalog10CFU/ml (Staphylococcus aureus [28]) was -1.9, the deltalog10CFU/ml (Staphylococcus aureus [29]) was -4.6 and the deltalog10CFU/ml (Staphylococcus aureus [30]) was -3.9. The deltalog10CFU/ml (Staphylococcus aureus [31]) was -2.9, the deltalog10CFU/ml (Staphylococcus aureus [32]) was -1.3 and the deltalog10CFU/ml (Staphylococcus aureus [33]) was -2.4. It also gave a deltalog10CFU/ml (Staphylococcus aureus [34]) of -4.7.
